Test results as given in ChEMBL document CHEMBL1649261, “Pharmacodynamic profile of tigecycline against methicillin-resistant Staphylococcus aureus in an experimental pneumonia model” (Antimicrob Agents Chemother, 2009).
≈ marks a conversion by molar mass, not a printed value.

What was measured:
[1] = tested on: Staphylococcus aureus; test: Antibacterial activity against community-acquired methicillin-resistant Staphylococcus aureus 156 by microdilution method; type: functional
Outline: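 Tigecycline MIC measured in triplicate by broth microdilution following CLSI guidelines. Isolates were stored at −80°C in skim milk and subcultured twice on blood agar before testing.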

[2] = Cmax in BALB/c mouse infected with Staphylococcus aureus at 12.5 mg/kg, sc administered as single dose; type: ADME, organism-based; parameters: dose 12.5 mg/kg, route subcutaneous; details: in vivo
Outline: (§1)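 Neutropenic BALB/c mice (cyclophosphamide ip 250 and 100 mg/kg, days −4 and −1) with S. aureus pneumonia from oral instillation of 0.05 ml of a 3% mucin suspension received a single 0.2-ml sc dose in normal saline. Serum was taken at 0.25, 0.5, 1, 1.5, 2, 4, 6 and 8 h, six mice per time point. Drug was measured by validated HPLC.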

[3] = Cmax in BALB/c mouse infected with Staphylococcus aureus at 25 mg/kg, sc administered as single dose; type: ADME, organism-based; parameters: dose 25 mg/kg, route subcutaneous; details: in vivo; outline: as §1
[4] = Tmax in BALB/c mouse infected with Staphylococcus aureus at 6.25 mg/kg, sc administered as single dose; type: ADME, organism-based; parameters: dose 6.25 mg/kg, route subcutaneous; details: in vivo; outline: as §1
[5] = Tmax in BALB/c mouse infected with Staphylococcus aureus at 50 mg/kg, sc administered as single dose; type: ADME, organism-based; parameters: dose 50 mg/kg, route subcutaneous; details: in vivo; outline: as §1
[6] = AUC (0 to 24 hrs) in BALB/c mouse infected with Staphylococcus aureus at 6.25 mg/kg, sc administered as single dose; type: ADME, organism-based; parameters: time < 24 hr, dose 6.25 mg/kg, route subcutaneous; details: plasma; outline: as §1
[7] = AUC (0 to 24 hrs) in BALB/c mouse infected with Staphylococcus aureus at 12.5 mg/kg, sc administered as single dose; type: ADME, organism-based; parameters: time < 24 hr, dose 12.5 mg/kg, route subcutaneous; details: plasma; outline: as §1
[8] = AUC (0 to 24 hrs) in BALB/c mouse infected with Staphylococcus aureus at 25 mg/kg, sc administered as single dose; type: ADME, organism-based; parameters: time < 24 hr, dose 25 mg/kg, route subcutaneous; details: plasma; outline: as §1
[9] = AUC (0 to 24 hrs) in BALB/c mouse infected with Staphylococcus aureus at 50 mg/kg, sc administered as single dose; type: ADME, organism-based; parameters: time < 24 hr, dose 50 mg/kg, route subcutaneous; details: plasma; outline: as §1
[10] = Half life in BALB/c mouse infected with Staphylococcus aureus at 12.5 mg/kg, sc administered as single dose; type: ADME, organism-based; parameters: dose 12.5 mg/kg, route subcutaneous; details: in vivo; outline: as §1
[11] = Half life in BALB/c mouse infected with Staphylococcus aureus at 25 mg/kg, sc administered as single dose; type: ADME, organism-based; parameters: dose 25 mg/kg, route subcutaneous; details: in vivo; outline: as §1
[12] = tested on: Mus musculus; test: Volume of distribution in BALB/c mouse infected with Staphylococcus aureus at 12.5 mg/kg, sc administered as single dose; type: ADME, organism-based; parameters: dose 12.5 mg/kg, route subcutaneous; details: in vivo; outline: as §1
[13] = tested on: Mus musculus; test: Volume of distribution in BALB/c mouse infected with Staphylococcus aureus at 25 mg/kg, sc administered as single dose; type: ADME, organism-based; parameters: dose 25 mg/kg, route subcutaneous; details: in vivo; outline: as §1
[14] = Protein binding in Staphylococcus aureus-infected BALB/c mouse serum at 6.25 mg/kg, sc administered as single dose; type: ADME, organism-based; parameters: dose 6.25 mg/kg, route subcutaneous; details: read-out: PB (converted)
Outline: (§2)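 Ultrafiltration was run in triplicate with 30,000-MW cutoff devices. Drug was diluted into fresh mouse serum to final 1.5, 3, 6 and 15 μg/ml, held at 37°C for 10 min with shaking, and centrifuged at 1,000 × g for 45 min at 10°C. Binding was calculated as (S − SUF)/S × 100 for each concentration, each matched to a dose by its peak serum level.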

[15] = Protein binding in Staphylococcus aureus-infected BALB/c mouse serum at 25 mg/kg, sc administered as single dose; type: ADME, organism-based; parameters: dose 25 mg/kg, route subcutaneous; details: read-out: PB (converted); outline: as §2
[16] = Ratio of fAUC (0 to 8 hrs) in epithelial lining fluid to plasma of Staphylococcus aureus-infected BALB/c mouse at 25 mg/kg, sc administered as single dose; type: ADME, organism-based; parameters: dose 25 mg/kg, route subcutaneous
Outline: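 Neutropenic BALB/c mice (cyclophosphamide ip 250 and 100 mg/kg, 4 d and 1 d pre-inoculation) infected orally with S. aureus in 3% mucin. Single 0.2-ml sc dose in normal saline; six mice per time point. Serum sampled 0.25–8 h, BAL at 0.25, 1, 4, 8 h; HPLC; ELF by urea correction. Trapezoidal AUC0-8; serum corrected for ultrafiltration protein binding, BAL drug assumed free.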

[17] = Ratio of fAUC to MIC in methicillin-susceptible Staphylococcus aureus ATCC 29213-infected BALB/c mouse at 80% maximal effective concentration; type: functional
Outline: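 Mice were neutropenic and infected by lung instillation with ATCC 29213, with the MIC set by CLSI broth microdilution in triplicate. Sc treatment started 6 h post-inoculation at 1.56–150 mg/kg/day, given as one, two or three doses. Lung CFU at 24 h were compared with 0-h controls. Change in log10 CFU was fitted against protein-binding-corrected fAUC/MIC with a sigmoid Emax model.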

[18] = Ratio of fAUC to MIC in community-acquired methicillin-resistant Staphylococcus aureus 144-infected BALB/c mouse at 80% maximal effective concentration; type: functional
Outline: (§3)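 Neutropenic BALB/c mice (cyclophosphamide 250 and 100 mg/kg i.p., 4 and 1 days before infection) were infected by oral inhalation of 0.05 ml inoculum in 3% mucin under isoflurane. Subcutaneous tigecycline (1.56–150 mg/kg/day, single or 2–3 divided doses, saline vehicle) was started 6 h post-infection. At 24 h lungs were homogenized and plated; change in log10 CFU was taken versus 0-h controls.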

[19] = Ratio of fAUC to MIC in community-acquired methicillin-resistant Staphylococcus aureus 156-infected BALB/c mouse at 80% maximal effective concentration; type: functional; outline: as §3
[20] = Ratio of fAUC to MIC in hospital-acquired methicillin-resistant Staphylococcus aureus 56-infected BALB/c mouse at 80% maximal effective concentration; type: functional; outline: as §3
[21] = Ratio of fAUC to MIC in hospital-acquired methicillin-resistant Staphylococcus aureus 152-infected BALB/c mouse at 80% maximal effective concentration; type: functional; outline: as §3
[22] = Ratio of fAUC to MIC in community-acquired methicillin-resistant Staphylococcus aureus 156-infected BALB/c mouse at […] maximal effective concentration; type: functional; outline: as §3
[23] = Ratio of fAUC to MIC in community-acquired methicillin-resistant Staphylococcus aureus 147-infected BALB/c mouse at […] maximal effective concentration; type: functional; outline: as §3
[24] = Ratio of fAUC to MIC in hospital-acquired methicillin-resistant Staphylococcus aureus 56-infected BALB/c mouse at […] maximal effective concentration; type: functional; outline: as §3
[25] = Ratio of fAUC to MIC in hospital-acquired methicillin-resistant Staphylococcus aureus 152-infected BALB/c mouse at […] maximal effective concentration; type: functional; outline: as §3
[26] = Ratio of fAUC to MIC in community-acquired methicillin-resistant Staphylococcus aureus 144-infected BALB/c mouse at bacteriostatic concentration; type: functional; outline: as §3
[27] = Ratio of fAUC to MIC in hospital-acquired methicillin-resistant Staphylococcus aureus 56-infected BALB/c mouse at bacteriostatic concentration; type: functional; outline: as §3

CN(C)c1cc(NC(=O)CNC(C)(C)C)c(O)c2c1C[C@H]1C[C@H]3[C@H](N(C)C)C(O)=C(C(N)=O)C(=O)[C@@]3(O)C(O)=C1C2=O [TIGECYCLINE]
MIC [1]: 0.125 mg/L (≈ 0.213 µM)
Cmax [2]: 3.09 µg/mL
Cmax [3]: 5.99 µg/mL
Tmax [4]: 0.34 h
Tmax [5]: 0.35 h
AUC(0-t) at 24 h [6]: 9.98 µg·h/mL
AUC(0-t) at 24 h [7]: 16.5 µg·h/mL
AUC(0-t) at 24 h [8]: 37.5 µg·h/mL
AUC(0-t) at 24 h [9]: 72.5 µg·h/mL
half-life [10]: 7.13 h
half-life [11]: 12.4 h
Vd [12]: 3.62 L/kg
Vd [13]: 2.77 L/kg
fraction unbound [14]: 0.15
fraction unbound [15]: 0.063
Kp uu [16]: 15.1
fAUC/MIC [17]: 2.68
fAUC/MIC [18]: 2.64
fAUC/MIC [19]: 5.22
fAUC/MIC [20]: 2.11
fAUC/MIC [21]: 2.48
fAUC/MIC [22]: 3.91
fAUC/MIC [23]: 0.69
fAUC/MIC [24]: 0.38
fAUC/MIC [25]: 1.43
fAUC/MIC [26]: 2.17
fAUC/MIC [27]: 0.43
